# In ChEMBL document CHEMBL1151981, “Bioactive pyridine-N-oxide disulfides from Allium stipitatum” (J Nat Prod, 2009):
# Calls of active or inactive are those of the source. The calls are words filed in the database; no cut-off is given here.
# What was measured:
# [1] = tested on: Mycolicibacterium fortuitum; test: Antibacterial activity against Mycobacterium fortuitum after 72 hrs; assay type: functional
# In short: (§1)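 Fast-growing mycobacteria obtained from NCTC; cultures grown on Columbia blood agar with 7% defibrinated horse blood at 37 °C for 72 h before MIC determination. Ethambutol and isoniazid served as positive controls.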
# [2] = tested on: Mycolicibacterium smegmatis; test: Antibacterial activity against Mycobacterium smegmatis after 72 hrs; assay type: functional; in short: as §1
# [3] = tested on: Mycolicibacterium smegmatis; test: Antibacterial activity against Mycobacterium smegmatis mc2 2700 after 72 hrs; assay type: functional; settings: mc2 2700, 72 h
# Mycolicibacterium phlei = test: Antibacterial activity against Mycobacterium phlei after 72 hrs; assay type: functional; in short: as §1
# Staphylococcus aureus [4] = test: Antibacterial activity against Staphylococcus aureus SA1199B overexpressing NorA efflux pump after 72 hrs; assay type: functional
# Staphylococcus aureus [5] = test: Antibacterial activity against tetracycline-effluxing Staphylococcus aureus XU212 after 72 hrs; assay type: functional; settings: XU212, 72 h
# In short: (§2)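 S. aureus strains tested in a MIC assay; norfloxacin and oxacillin used as positive controls.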
# Staphylococcus aureus [6] = test: Antibacterial activity against Staphylococcus aureus EMRSA15 after 72 hrs; assay type: functional; settings: EMRSA15, 72 h; in short: as §2
# [7] = tested on: Mycobacterium tuberculosis; test: Antibacterial activity against Mycobacterium tuberculosis H37Rv ATCC 27294 assessed as decrease in viable bacterial counts at 1.25 ug/ml after 7 days by spot-culture growth inhibition assay; assay type: functional
# [8] = tested on: Mycobacterium tuberculosis; test: Antibacterial activity against Mycobacterium tuberculosis H37Rv ATCC 27294 assessed as decrease in viable bacterial counts at 0.01 to 5 ug/ml after 14 days by spot-culture growth inhibition assay; assay type: functional, organism-based
# In short: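 Mid-exponential cultures (BCG rotated in 7H9/ADC/Tween 80; H37Rv standing in 7H9/OADC/Tween 80) diluted to 10³ cells/mL. 5 µL spotted onto 7H10 agar with 10% OADC containing compound at 0.01, 0.1, 0.5, 1 and 5 µg/mL. Incubated at 37 °C for 14 days. MIC taken as lowest concentration with no growth; no-compound well as growth control.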
# [9] = tested on: Mycolicibacterium smegmatis; test: Inhibition of fatty acid biosynthesis in Mycobacterium smegmatis assessed as inhibition of [14C]acetate incorporation into soluble lipid at 30 ug/ml treated 2 hrs before [14C]acetate addition measured after 2 hrs of [14C]acetate infusion by whole-cell assay; assay type: functional, organism-based
# In short: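 Replicating M. smegmatis whole cells exposed to compound at 30 µg/mL for 2 h, then [1-14C]acetate added for a further 2 h. Soluble lipids (mostly fatty acids) extracted and counts per minute compared with untreated control.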
# [10] = tested on: Mycobacterium tuberculosis; test: Effect on trxB2 RNA expression in Mycobacterium tuberculosis H37Rv ATCC 27294 at 2 to 10 ug/ml after 6 hrs by microarray analysis; assay type: functional, organism-based
# In short: (§3)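 H37Rv grown in 7H9 with 0.2% glycerol, 0.5% BSA fraction V, 0.05% Tween 80, 0.08% NaCl and 0.2% glucose to OD650 0.3. Treated with 2, 5 or 10 µg/mL compound, or matching DMSO, for 6 h. RNA isolated, labelled cDNA hybridised to microarrays. Predictive genes found by class prediction analysis.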
# [11] = tested on: Mycobacterium tuberculosis; test: Effect on trxC RNA expression in Mycobacterium tuberculosis H37Rv ATCC 27294 at 2 to 10 ug/ml after 6 hrs by microarray analysis; assay type: functional, organism-based; in short: as §3
# [12] = tested on: Mycobacterium tuberculosis; test: Upregulation of clpB RNA expression in Mycobacterium tuberculosis H37Rv ATCC 27294 at 2 to 10 ug/ml after 6 hrs by microarray analysis; assay type: functional, organism-based; in short: as §3
# [13] = tested on: Mycobacterium tuberculosis; test: Upregulation of sigH RNA expression in Mycobacterium tuberculosis H37Rv ATCC 27294 at 2 to 10 ug/ml after 6 hrs by microarray analysis; assay type: functional, organism-based; in short: as §3
# [14] = tested on: Mycobacterium tuberculosis; test: Upregulation of dnaJ RNA expression in Mycobacterium tuberculosis H37Rv ATCC 27294 at 2 to 10 ug/ml after 6 hrs by microarray analysis; assay type: functional, organism-based; in short: as §3
# [15] = tested on: Mycobacterium tuberculosis; test: Upregulation of dnaK RNA expression in Mycobacterium tuberculosis H37Rv ATCC 27294 at 2 to 10 ug/ml after 6 hrs by microarray analysis; assay type: functional, organism-based; in short: as §3
# [16] = tested on: Mycobacterium tuberculosis; test: Upregulation of hsp RNA expression in Mycobacterium tuberculosis H37Rv ATCC 27294 at 2 to 10 ug/ml after 6 hrs by microarray analysis; assay type: functional, organism-based; in short: as §3
# [17] = tested on: Mycobacterium tuberculosis; test: Upregulation of Rv0331 RNA expression in Mycobacterium tuberculosis H37Rv ATCC 27294 at 2 to 10 ug/ml after 6 hrs by microarray analysis; assay type: functional, organism-based; in short: as §3
# [18] = tested on: Mycobacterium tuberculosis; test: Upregulation of Rv3463 RNA expression in Mycobacterium tuberculosis H37Rv ATCC 27294 at 2 to 10 ug/ml after 6 hrs by microarray analysis; assay type: functional, organism-based; in short: as §3
# [19] = tested on: Mycobacterium tuberculosis; test: Upregulation of Rv3054c RNA expression in Mycobacterium tuberculosis H37Rv ATCC 27294 at 2 to 10 ug/ml after 6 hrs by microarray analysis; assay type: functional, organism-based; in short: as §3
# [20] = tested on: Mycobacterium tuberculosis; test: Upregulation of Rv1334 RNA expression in Mycobacterium tuberculosis H37Rv ATCC 27294 at 2 to 10 ug/ml after 6 hrs by microarray analysis; assay type: functional, organism-based; in short: as §3
# [21] = tested on: Mycobacterium tuberculosis; test: Upregulation of Rv1335 RNA expression in Mycobacterium tuberculosis H37Rv ATCC 27294 at 2 to 10 ug/ml after 6 hrs by microarray analysis; assay type: functional, organism-based; in short: as §3
# Mus musculus [22] = test: Toxicity in C57BL/6 mouse assessed as lethality at 300 mg/kg administered as single dose via oral gavage for 3 days measured 2 days after final dose; assay type: organism-based; set-up: dose 300 mg/kg, route oral; settings: in vivo, 48 h
# In short: (§4)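 Female C57BL/6 mice, three per dose, got a single oral gavage dose of 30, 100 or 300 mg/kg. Observed at 4 and 6 h after dosing, then twice daily for 1 week. The tabulated data describe 3-day dosing.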
# Mus musculus [23] = test: Toxicity in C57BL/6 mouse assessed as lethality at 300 mg/kg administered as single dose via oral gavage for 3 days measured 3 days after final dose; assay type: organism-based; set-up: dose 300 mg/kg, route oral; settings: in vivo, 72 h; in short: as §4
# Mus musculus [24] = test: Toxicity in C57BL/6 mouse assessed as transient lethargy at 100 mg/kg administered as single dose via oral gavage for 3 days measured 3 days after final dose; assay type: organism-based; set-up: dose 100 mg/kg, route oral; settings: in vivo, 72 h
# Mus musculus [25] = test: Toxicity in C57BL/6 mouse assessed as adverse effect at 30 mg/kg administered as single dose via oral gavage for 3 days measured after 3 days post final dose; assay type: organism-based; set-up: dose 30 mg/kg, route oral; settings: in vivo, 72 h
# [26] = Toxicity in C57BL/6 mouse assessed as maximum tolerated dose administered as single dose via oral gavage for 3 days measured 4 hrs after final dose; assay type: organism-based; settings: in vivo; in short: as §4
# [27] = Toxicity in C57BL/6 mouse assessed as maximum tolerated dose administered as single dose via oral gavage for 3 days measured 6 hrs after final dose; assay type: organism-based; settings: in vivo; in short: as §4
# [28] = Toxicity in C57BL/6 mouse assessed as maximum tolerated dose administered as single dose via oral gavage for 3 days measured twice daily for 1 week after final dose; assay type: organism-based; settings: in vivo; in short: as §4
# [29] = tested on: Mycobacterium tuberculosis; test: Antibacterial activity against Mycobacterium tuberculosis infected in GKO C57BL/6 mouse assessed as bacterial number in lung at 30 mg/kg/day administered 14 days postinfection via oral gavage for nine consecutive days measured on day 24 postinfection; assay type: functional
# In short: (§5)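 Female GKO C57BL/6 mice, 8–10 weeks old, infected by low-dose aerosol with M. tuberculosis Erdman (50–100 CFU uptake confirmed day 1). Daily oral gavage in 0.5% methyl cellulose from day 14 for nine consecutive days; isoniazid given at 25 mg/kg/day. Five mice per group, with untreated and pretreatment controls. Lung and spleen CFU log-transformed; one-way ANOVA with Tukey test.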
# [30] = tested on: Mycobacterium tuberculosis; test: Antibacterial activity against Mycobacterium tuberculosis infected in GKO C57BL/6 mouse assessed as bacterial number in spleen at 30 mg/kg/day administered 14 days postinfection via oral gavage for nine consecutive days measured on day 24 postinfection; assay type: functional; in short: as §5
# MCF7 = test: Cytotoxicity against human MCF7 cells after 96 hrs by sulforhodamine B assay; assay type: functional, cell-based; settings: MCF7, 96 h
# In short: (§6)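 SRB assay. Cells seeded at 4000/well in DMEM and allowed to attach overnight at 37 °C, 5% CO2. Exposed in quadruplicate to freshly made compound, 0.1–25 µM, for 96 h. Fixed with ice-cold 10% TCA for 30 min, stained with 0.4% SRB in 1% acetic acid for 15 min. Absorbance read at 540 nm as % of untreated control; IC50 derived from means.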
# A549 = test: Cytotoxicity against human A549 cells after 96 hrs by sulforhodamine B assay; assay type: functional, cell-based; settings: A549, 96 h; in short: as §6
# HT-29 = test: Cytotoxicity against human HT-29 cells after 96 hrs by sulforhodamine B assay; assay type: functional, cell-based; settings: HT-29, 96 h; in short: as §6
# [31] = Cytotoxicity against human WI38 cells after 96 hrs by sulforhodamine B assay; assay type: cell-based; settings: WI-38, 96 h; in short: as §6
smiles,measurement,setting,value
CSSc1cccc[n+]1[O-],MIC,[1],8 µg/mL
same,MIC,[2],8 µg/mL
same,MIC,[3],8 µg/mL
same,MIC,Mycolicibacterium phlei,2 µg/mL
same,MIC,Staphylococcus aureus [4],2 µg/mL
same,MIC,Staphylococcus aureus [5],1 µg/mL
same,MIC,Staphylococcus aureus [6],0.5 µg/mL
same,Activity,[7],99%
same,Activity,[8],Active
same,inhibition,[9],Active
same,Activity,[10],Active
same,Activity,[11],Active
same,Activity,[12],Active
same,Activity,[13],Active
same,Activity,[14],Active
same,Activity,[15],Active
same,Activity,[16],Active
same,Activity,[17],Active
same,Activity,[18],Active
same,Activity,[19],Active
same,Activity,[20],Active
same,Activity,[21],Active
same,Activity,Mus musculus [22],Toxic
same,Activity,Mus musculus [23],Toxic
same,Activity,Mus musculus [24],Toxic
same,Activity,Mus musculus [25],Non-toxic
same,MTD at 4 h,[26],30 mg/kg
same,MTD at 6 h,[27],30 mg/kg
same,MTD at 168 h,[28],30 mg/kg
same,log10cfu,[29],8.17
same,log10cfu,[30],6.17
same,IC50,MCF7,350 nM
same,IC50,A549,220 nM
same,IC50,HT-29,1840 nM
same,IC50,[31],800 nM
CSSc1ncccn1,MIC,[1],8 µg/mL
same,MIC,[2],8 µg/mL
same,MIC,Mycolicibacterium phlei,16 µg/mL
same,MIC,Staphylococcus aureus [4],2 µg/mL
same,MIC,Staphylococcus aureus [5],4 µg/mL
same,MIC,Staphylococcus aureus [6],2 µg/mL
Cc1onc(-c2ccccc2)c1C(=O)N[C@@H]1C(=O)N2[C@@H]1SC(C)(C)[C@@H]2C(=O)O [OXACILLIN],MIC,Staphylococcus aureus [4],0.25 µg/mL
same,MIC,Staphylococcus aureus [5],128 µg/mL
same,MIC,Staphylococcus aureus [6],32 µg/mL
CSSc1ccc2ccccc2n1,MIC,[1],4 µg/mL
same,MIC,[2],8 µg/mL
same,MIC,Mycolicibacterium phlei,8 µg/mL
same,MIC,Staphylococcus aureus [4],4 µg/mL
same,MIC,Staphylococcus aureus [5],4 µg/mL
same,MIC,Staphylococcus aureus [6],4 µg/mL
CSSc1ccccn1,MIC,[1],8 µg/mL
same,MIC,[2],8 µg/mL
same,MIC,Mycolicibacterium phlei,16 µg/mL
same,MIC,Staphylococcus aureus [4],2 µg/mL
same,MIC,Staphylococcus aureus [5],4 µg/mL
same,MIC,Staphylococcus aureus [6],2 µg/mL
CC1=CC(=O)c2ccccc2C1=O,Activity,[10],Active
same,Activity,[11],Active
same,Activity,[12],Active
same,Activity,[13],Active
same,Activity,[14],Active
same,Activity,[15],Active
same,Activity,[16],Active
same,Activity,[17],Active
same,Activity,[18],Active
same,Activity,[19],Active
same,Activity,[20],Active
same,Activity,[21],Active
CSCSSc1cccc[n+]1[O-],MIC,[1],8 µg/mL
same,MIC,[2],4 µg/mL
same,MIC,[3],4 µg/mL
same,MIC,Mycolicibacterium phlei,2 µg/mL
same,MIC,Staphylococcus aureus [4],1 µg/mL
same,MIC,Staphylococcus aureus [5],1 µg/mL
same,MIC,Staphylococcus aureus [6],0.5 µg/mL
same,Activity,[8],Active
same,IC50,MCF7,390 nM
same,IC50,A549,780 nM
same,IC50,[31],890 nM
